Screening results (PubChem)
In the library only some 3% were active in any assay of this set; here they are far more common.
Beta2AR agonist: activates human beta-2 adrenergic receptor causing internalization. response, % (concentration not given with the values). Am2.2-beta2AR cells, FAP receptor internalization, flow cytometry. P07550. 0.43% of 340,000 active. AID 504454;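 active = response above a set limit, near 3 SD of response in nonfluorescent compounds, cut at about 42% in these data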
PfG6PD inh: PfG6PD (Plasmodium falciparum) enzyme inhibition | inhibition, % at 20 µM | PfGluPho enzyme, NADPH resazurin-diaphorase fluorescence | 0.78% of 350,000 active;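 active = inhibition reaching at least a set limit at 20 µM in the primary screen, cut at about 59% in these data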;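 also: 0% = DMSO wells with substrate and 100% = DMSO wells lacking glucose-6-phosphate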
MC4R antagonist: antagonists of human melanocortin 4 receptor (MC4R). inhibition, % at 6.5 µM. 0.48% of 360,000 active. AID 540295. MC4R-expressing cells, MTII-stimulated cAMP, LANCE TR-FRET;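 active = inhibition above its plate's cutoff, the mean of tested wells on that plate plus 3 SD, cut at about 29% in these data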;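 also: 0% = Melanotan II alone and 100% = Melanotan II plus saturating MCL0020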
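Assay system: U2OS-MC4R stable cell line; Also added: Melanotan II; Technique: Eu-cAMP/anti-cAMP TR-FRET, emission 671 nm; Times: 30-min compound, 1-h challenge, 1-h detection, room temperature.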
ABHD5 PLIN5 PPI: inhibitors of human ABHD5-perilipin-5 interaction; inhibition, % at 4 µM; Q00G26+Q8WTS1; Split G. princeps luciferase complementation, luminescence, 4 h; 0.78% of 360,000 active;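 active = inhibition above the mean inhibition across every tested compound plus 3 SD, cut at about 22% in these data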;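 also: 0% = DMSO only wells and the 100% control is not disclosed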
Target sequence (Q00G26 whole entry, looked up): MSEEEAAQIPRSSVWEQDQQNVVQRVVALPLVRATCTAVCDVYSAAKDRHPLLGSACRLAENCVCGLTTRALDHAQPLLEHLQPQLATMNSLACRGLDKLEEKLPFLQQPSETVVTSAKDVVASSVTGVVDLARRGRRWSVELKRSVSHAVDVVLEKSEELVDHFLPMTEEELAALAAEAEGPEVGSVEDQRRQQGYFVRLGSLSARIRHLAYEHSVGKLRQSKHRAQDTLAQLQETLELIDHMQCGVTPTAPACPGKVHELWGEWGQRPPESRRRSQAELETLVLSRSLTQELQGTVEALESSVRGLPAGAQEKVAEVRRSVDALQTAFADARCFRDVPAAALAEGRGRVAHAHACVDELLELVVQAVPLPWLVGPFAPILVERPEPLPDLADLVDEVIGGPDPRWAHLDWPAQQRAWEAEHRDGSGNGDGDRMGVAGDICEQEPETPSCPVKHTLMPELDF
Target sequence (Q8WTS1 whole entry, looked up): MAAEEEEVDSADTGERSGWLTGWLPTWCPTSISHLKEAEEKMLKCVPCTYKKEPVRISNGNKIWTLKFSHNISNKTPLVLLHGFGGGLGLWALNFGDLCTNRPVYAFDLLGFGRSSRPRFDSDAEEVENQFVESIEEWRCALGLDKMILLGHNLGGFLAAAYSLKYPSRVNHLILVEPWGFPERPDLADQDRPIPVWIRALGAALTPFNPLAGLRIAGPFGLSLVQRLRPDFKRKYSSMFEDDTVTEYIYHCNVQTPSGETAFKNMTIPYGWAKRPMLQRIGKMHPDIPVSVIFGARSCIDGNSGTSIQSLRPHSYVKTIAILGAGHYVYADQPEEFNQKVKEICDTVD
MC4R ag barr: human MC4R agonism via beta-arrestin; U2OS MC4R beta-arrestin complementation, luminescence; percent of melanotan II response, DMSO zero; 0.98% of 360,000 active; P32245; activation, % at 8.9 µM; AID 540308;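 active = activation above a per-plate cutoff, the mean activation of sample wells on that plate plus 3 SD, cut at about 8% in these data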
PfGluPho conf: confirmation of Plasmodium falciparum G6PD inhibitors; shares compounds with PfG6PD inh; recombinant PfGluPho, NADPH-diaphorase-resazurin fluorescence; inhibition, % at 20 µM; 34% of 2,400 active; AID 504753;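 active = inhibition of at least 50% at 20 µM in any single replicate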;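 also: 0% = DMSO with substrate and 100% = DMSO lacking glucose-6-phosphate substrate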
Starred values were filed as active, the others as inactive; nt = not tested or not shown.

SMILES | Beta2AR agonist | PfG6PD inh | MC4R antagonist | ABHD5 PLIN5 PPI | MC4R ag barr | PfGluPho conf
CCc1c(C)nc2cc(-c3ccc(OC)c(OC)c3)nn2c1NCC1CC1 | 18.2 | 61.9* | -0.8 | 0.3 | 0.0 | 5.9
Cc1c(C(=O)OCC(=O)N(C)c2ccccc2)oc2ccccc12 | 0.1 | -11.2 | 5.7 | -4.3 | -0.9 | nt
CC(=O)Nc1ccc(NC(=O)CSc2nnc(NC(=O)c3ccc(Br)o3)s2)cc1 | -1.5 | -12.5 | -4.7 | -0.3 | -0.8 | nt
COc1ccccc1S(=O)(=O)n1cc(Cc2ccccc2)c(N)n1 | 10.3 | 76.4* | -1.5 | 0.6 | 3.2 | 7.1
NC(=O)c1sc2nc(N3CCOCC3)c3c(c2c1N)CCCC3 | 0.9 | 65.6* | 3.2 | -3.0 | 1.1 | 12.3
CC(=O)Nc1cc2nc(C)n(Cc3ccc([N+](=O)[O-])cc3)c2nc1C | 0.2 | -6.7 | 17.1 | -6.0 | 1.0 | nt
N#CCC(=O)N/N=C/c1cccc(Oc2ccccc2)c1 | -7.9 | 32.7 | 4.2 | -1.9 | 0.3 | nt
CC(C)n1c(=S)[nH]c2scc(-c3cccs3)c2c1=O | 3.2 | 8.2 | 8.9 | -18.5 | -1.6 | nt
CCOC(=O)c1c(NC(=O)C(Sc2ccccc2)c2ccccc2)sc(C(N)=O)c1C (centres undefined) | -3.8 | 61.1* | 7.4 | 0.8 | 3.8 | 1.9
Cc1ccccc1/[N+]([O-])=C/c1cccs1 | -1.5 | 5.3 | 7.9 | 0.3 | -1.3 | nt
COC(=O)c1ccc2nc(-c3ccc(C#N)cc3)c(Cc3cccc(Cl)c3)n2c1 | nt | nt | nt | -2.3 | nt | nt
CCC(=O)OC1(C)C(=O)C2=COC(c3ccc(OC)cc3)=CC2=C(Br)C1=O (centres undefined) | -0.9 | 25.5 | 16.1 | 4.8 | -0.7 | nt
CC(C)c1nnc(NC(=O)CCC(=O)Nc2ccc3cn[nH]c3c2)s1 | 0.1 | 3.3 | 1.4 | -3.5 | -3.0 | nt
COc1ccc(C(=O)C2CCCN(Cc3ccc(Sc4nncn4C)o3)C2)cc1F (centres undefined) | 3.2 | 9.9 | 4.7 | -0.2 | -0.5 | nt
Cc1[nH]n(-c2ccccc2)c(=S)c1C=NCCCN=Cc1c(C)[nH]n(-c2ccccc2)c1=S | 18.0 | 61.9* | -5.5 | -20.1 | -4.0 | 27.0
CCOC(=O)c1c(CSc2ccccc2)n(C)c2cc(Br)c(OCC(O)CNC(CO)(CO)CO)cc12 (centres undefined) | 7.8 | 61.3* | 12.2 | 15.3 | 6.5 | 10.8
Cc1ccccc1-c1nc(C(=O)NCC2CCCO2)cc2c1[nH]c1ccccc12 (centres undefined) | -5.3 | 59.7* | 10.4 | -5.8 | -1.6 | 4.7
COC(=O)CCCC1=CC2=CC(=O)C(C)(OC(=O)c3cccs3)C(=O)C2=CN1C1CC1 (centres undefined) | 3.6 | 61.7* | 4.1 | -19.9 | 0.2 | 6.5
NC(=O)N/N=C/c1ccccc1OC(=O)c1cc2ccccc2oc1=O | -5.2 | 3.9 | 0.6 | 2.1 | 0.9 | nt
COc1ccc2c(C)cc(Sc3nnnn3-c3ccccc3)nc2c1 | -12.0 | 60.0* | 12.3 | 5.2 | -1.0 | 5.5
COC(=O)CCC(=O)OC1(C)C(=O)C=C2C=C(C3CC3)N(CCc3ccccn3)C=C2C1=O (centres undefined) | -5.3 | 62.5* | -7.7 | -5.7 | -1.9 | 25.7
CC(/C=N/n1c(-c2ccc(Cl)cc2)n[nH]c1=S)=C\c1ccco1 | -13.3 | 10.2 | 10.1 | -1.6 | 1.8 | nt
COc1ccc(C(C)=O)cc1CN(c1ccccc1OC)S(=O)(=O)c1cccs1 | -20.1 | 27.4 | 22.1 | 0.3 | 0.0 | nt
N#CC1=C(N)n2c(s/c(=C\c3ccco3)c2=O)=C(C#N)C1c1ccco1 (centres undefined) | -14.0 | 20.6 | 8.1 | 23.0* | -1.6 | nt
CCC(C(=O)NCc1cccnc1)n1nc(C)n2c(cc3occc32)c1=O (centres undefined) | -8.2 | 0.5 | 6.9 | 4.8 | -5.3 | nt
Cc1ccc(Cl)cc1N1CCN(C(=O)C(C)n2ncn3cccc3c2=O)CC1 (centres undefined) | 15.6 | -13.6 | 3.6 | 9.8 | 0.8 | nt
C#CCn1ccc(O)c(Cc2c(F)cccc2Cl)c1=O | 4.0 | -11.0 | 22.9 | -6.8 | -0.7 | nt
CCc1cc(N2CCOCC2)cc2c1[nH]c1ccccc12 | 10.5 | 67.1* | -5.0 | -7.9 | -0.7 | 44.5
